# Compound activity deposited in PubChem by several laboratories.
# PMI act satM6P = increases human PMI activity with near-saturating mannose 6-phosphate; coupled PMI enzyme assay, resazurin fluorescence, 20 min; stronger effect = higher value; 1 = untreated enzyme, 0 = substrate-free blank; activation factor at 20 µM; 190,000 tested, 0.34% active; AID 1216;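 active = activation factor of 2 or more at 20 µM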
#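 Test system: human phosphomannose isomerase with PGI, G6PDH, diaphorase coupling enzymes; Amount: PMI at 15 ng/mL final; Reagent: Mannose-6-phosphate 1.0 mM (near-saturating) plus 0.22 mM NADP+; Timing: 20 min, room temperature; Technique: resorufin fluorescence at Ex 544/Em 590 nm; Dosing: 20 µM single dose.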
# Diaphorase act = diaphorase activation or chemical reduction counter-screen | Diaphorase/resazurin coupled assay, resorufin fluorescence, 16 min; stronger effect = higher value; 1 = vehicle wells, 0 = NADH-free wells | activation factor at 20 µM | 190,000 tested, 0.005% active | AID 1229;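 active = diaphorase activity raised at least twofold by the compound at 20 µM; inactive = activation factor below 2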
#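 Material: bacterial diaphorase enzyme (C. kluyveri); amount: enzyme 0.07 U/mL final; reagent: NADH substrate 0.114 mM plus resazurin dye 0.1 mM, final; doses: single compound dose of 20 µM, 1% DMSO final; timing: 16 min enzyme reaction, ambient temperature; measured by: fluorescence of resorufin, 544 nm excitation, 590 nm emission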
# PMI act = phosphomannose isomerase (human) activation; 190,000 tested, 0.005% active; purified human PMI, coupled resazurin fluorescence, 20 min; stronger effect = higher value; 1 = vehicle control, 0 substrate-free wells; P34949; activation factor at 20 µM; AID 1214;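 active = activation factor of 2 or more at 20 µM, relative to plate controls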
# Avidin fluor = compound fluoresces at 488/530 nm on avidin beads. fluorescence (KMESF) at 10 µM. 220,000 tested, 0.38% active. compound fluorescence 488/530 nm, flow cytometry; stronger effect = higher value; in the data active = fluorescence above about 47
# GSH fluor = compound fluoresces at 488/530 nm on GSH beads | GSH beads flow cytometry, compound fluorescence 488/530 nm; stronger effect = higher value | fluorescence (KMESF) at 10 µM | 190,000 tested, 0.25% active; in the data active = fluorescence above about 89;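 note: glutathione beads carrying GST-tagged Bcl family fusion proteins plus one bare bead set; values are compound well signal with DMSO vehicle wells as background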
# p47phox inh = inhibitors of human p47phox binding | AID 1274 | inhibition, % at 24.7 µM | p47phox/p22phox peptide binding, fluorescence polarization, 2 h | 220,000 tested, 0.53% active | P14598;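 active = inhibition above about 30%, limit read from the data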;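 note: 0% = p47phox with labelled peptide and 100% = labelled peptide alone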
# Target sequence (P14598 whole entry, looked up): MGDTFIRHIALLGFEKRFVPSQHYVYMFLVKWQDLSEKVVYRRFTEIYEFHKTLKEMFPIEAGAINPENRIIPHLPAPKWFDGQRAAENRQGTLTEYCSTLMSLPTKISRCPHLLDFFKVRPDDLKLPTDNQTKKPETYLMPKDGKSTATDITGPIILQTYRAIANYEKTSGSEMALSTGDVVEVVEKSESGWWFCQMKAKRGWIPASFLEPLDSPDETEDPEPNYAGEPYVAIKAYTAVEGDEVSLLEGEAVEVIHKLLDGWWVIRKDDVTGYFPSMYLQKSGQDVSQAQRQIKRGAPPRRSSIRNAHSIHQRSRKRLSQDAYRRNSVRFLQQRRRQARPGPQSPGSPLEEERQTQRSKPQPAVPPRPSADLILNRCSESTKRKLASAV
# Numbers without * were called inactive; / = no result shown; + = active, no number. Hits are enriched below; roughly 1.4% of the tested compounds scored in any of these assays.
SMILES,PMI act satM6P,Diaphorase act,PMI act,Avidin fluor,GSH fluor,p47phox inh
C/C(=N\N=C\c1ccc(N(C)C)cc1)c1cccc([N+](=O)[O-])c1,2.3*,0.9,1.6,12,13,-1
Cc1cc2cc(CN(C(=O)C3CC3)C3CCCC3)c3nnnn3c2cc1C,0.9,0.6,0.9,61*,40,-2
COc1ccc(N2CC(O)=C(c3nc(-c4ccc(Cl)cc4)cs3)C2=N)cc1,1,1,0.9,13,12,-11
COc1ccc(C(=O)Nc2cccc(/C(C)=N/NC(=O)c3ccc([N+](=O)[O-])cc3)c2)cc1OC,1,1,1,18,10,-9
CC1=NOC(=O)/C1=C/c1ccc(N(C)C)cc1,1,0.9,1,13,34,181*
O=C(NCc1cccnc1)C(=O)NCC1OCCN1S(=O)(=O)c1ccccc1 (centres undefined),0.9,0.9,0.9,2,16,-4
CCN(CC)S(=O)(=O)c1ccc(NC2CCCc3ccccc32)nc1 (centres undefined),0.9,0.9,0.9,35,25,-2
CC(C)CNC(=O)c1ccccc1NC(=O)c1ccc(CN2CCOCC2)cc1,0.8,0.7,0.9,48*,19,-13
CCOc1ccc(Nc2nc(N)nc(CSC(=S)N3CCOCC3)n2)cc1,/,/,/,8,/,125*
Oc1ccc(Nc2nc3ccccc3nc2Nc2ccc(O)cc2)cc1,1.6,0.6,1.3,80*,24,66*
CC(C)C(=O)Nc1cccc(C(=O)OCC(=O)c2ccc(Cl)cc2Cl)c1,1,0.8,0.9,36,17,-3
CC1=C(C(=O)N2CCCC(C(=O)c3cccc4ccccc34)C2)OCCO1 (centres undefined),0.9,0.9,0.9,3,11,8
COc1ccc(CNC(=O)c2cnn3c(C(F)F)cc(C)nc23)cc1,1,0.8,1,94*,11,-9
CCOc1cccc2sc(NN)nc12,2.2*,0.9,1.6,5,10,6
CCSc1nnc([C@H](Cc2ccccc2)NC(=O)OC(C)(C)C)o1,0.9,0.8,0.9,10,33,-10
CCC1(CC)C(=O)NC(=O)NC1=NCCc1ccc(O)cc1,0.9,1,0.9,75*,14,-3
CC(=O)NNc1nc(-c2ccccc2)cs1,2.4*,0.9,1.7,6,18,-5
Cc1nc(N2CCC(C)CC2)c2nnn(Cc3ccccc3)c2n1,1.1,1.1,1.1,4,89*,-2
CC(C)N1CCc2c(sc(NC(=S)NC(=O)c3ccccc3)c2C#N)C1,1.4,0.7,1.2,13,21,-147
N#CCCN(C(=O)CCl)c1cccc(Cl)c1,1,0.9,1.1,5,11,3
O=C(NCc1ccc2c(c1)OCO2)c1ccc2snnc2c1,0.9,0.9,0.9,16,32,-10
O=C1c2cccnc2C(=O)N1Cc1ccccc1,1,0.9,1.1,23,15,-5
C=CCOc1cccc(C2C(C(=O)c3ccc(C)o3)=C(O)C(=O)N2CCN(C)C)c1 (centres undefined),1.2,0.9,1.2,7,42,0
CCCC(=O)Nc1ccc(C(=O)NCc2ccccc2Cl)cc1,1,1,1,4,137*,-5
Cc1ccc(Nc2cccccc2=O)cc1,0.7,0.8,0.9,14,36,-37
SMILES,PMI act satM6P,Diaphorase act,PMI act,Avidin fluor,GSH fluor,p47phox inh
CCc1ccc(-c2csc(NC(=O)Oc3ccccc3)n2)cc1,1,0.9,0.9,14,10,30*
O=C(Nc1nc2ccccc2n1Cc1ccccc1)c1ccc(COc2ccccc2[N+](=O)[O-])o1,1,1,1.2,10,8,-1
COc1cc(CCN2C(=O)N[C@@H](c3cccc(C(F)(F)F)c3)C(C(C)=O)=C2C)cc(OC)c1OC,2*,0.9,1.6,6,19,4
O=C(CNc1cccc2ccccc12)c1ccc([N+](=O)[O-])cc1,0.4,0.7,0.7,5,15,-5
COc1cc(/C=N/Nc2cccc(C)c2)ccc1OC(=O)c1cccs1,2.1*,0.7,1.4,12,10,-4
COc1ccc2c3c(cccc13)C(=O)N(O)C2=O,0.7,0.8,0.8,14,7,4
CSc1n[nH]c2nc3c(c(=O)n12)C1(CCCC1)Cc1ccccc1-3,2.2*,0.9,1.6,3,5,-1
CCOC(=O)N/N=C\c1ccc(-c2cccc(C(F)(F)F)c2)o1,0.9,0.9,1,6,12,-6
O=C(Nc1ccc2c(c1)OCO2)c1ccc(NC2CC2)c([N+](=O)[O-])c1,0.9,0.9,0.9,12,12,-9
CCCCC1C(C#N)=C(C)NC2=C1C(=O)CC(C)(C)C2 (centres undefined),0.9,0.8,0.9,6,253*,-10
CC1CCCC(NC(=O)COC(=O)c2ccccc2[N+](=O)[O-])C1C (centres undefined),1,0.9,1,9,15,43*
N=C(N)SCc1cn(-c2ccccc2)nc1-c1ccc(Br)cc1,1,1.7,0.9,9,11,54*
CCSc1nnc(NC(=O)c2ccc(C)o2)s1,0.9,0.9,0.9,48*,17,-5
O=C1CC(=C2c3ccccc3-c3ccccc32)C(=O)N1CCCCN1CCN(c2ccccc2)CC1,2.1*,1,1.5,5,16,3
N/N=c1\sc2ccccc2n1-c1ccccc1,1.1,1,1,47*,14,-24
CC1(CC(=O)N/N=C/c2ccc(-c3cccc(C(F)(F)F)c3)o2)OCCO1,1,0.9,1,254*,10,-6
O=C(N/N=C/c1cccs1)C(=O)N1CCCC1,0.9,0.9,1,11,11,-5
CC1CCN(S(=O)(=O)c2cccc(C(=O)NCc3cccs3)c2)CC1,0.9,0.8,0.9,7,28,-7
COc1ccc(N=Cc2c(O)c3ccccc3n2C(C)=O)cc1,/,/,/,9,/,31*
Cn1c(-c2cccc(Br)c2)cnc1NCc1cccnc1,1,1.1,1,14,28,-9
N#Cc1ccccc1Sc1ccccc1C(=O)N1CCOCC1,1,0.9,0.9,8,16,-1
c1cc(CNC2=NCCCCC2)ccn1,1.1,1,1,10,55,5
CSc1ccc(Cl)c(C(=O)NCc2ccco2)c1,1,0.8,0.9,3,250*,-7
